Mdm2 MdmX PPI: disrupts the human Mdm2-MdmX interaction; SaOS-2 split-luciferase Mdm2/MdmX complementation, luminescence; inhibition, % at 8 µM; AID 485346; 330,000 compounds, 3% hits; O15151+Q00987;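 active = inhibition of at least 50% at 8 µM in the primary screen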
XBP1 UPR activ: adaptive UPR (XBP1) activation | 330,000 compounds, 0.33% hits | CHO-XBP1 luciferase reporter, IRE1-XBP1 UPR activation, luminescence; percent of tunicamycin response, DMSO as zero | activation, % at 20 µM;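 active = versus positive control, 20 µM dose yields 30% or more activation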
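Material: CHO cell line with stable XBP1 luciferase reporter; schedule: 16-18 h cell attachment at 37 °C, then 6 h compound exposure; signal: glow luminescence from Steady-Glo reagent; medium: serum-containing F12 medium, 10% FBS; benchmarks: tunicamycin 10 µg/mL and vehicle-only wells; read-out: percent activation relative to tunicamycin reference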
UBC13 polyUb: blocks human UBC13 polyubiquitin chain formation. P61088. TR-FRET. inhibition, % at 20 µM. 330,000 compounds, 0.47% hits. AID 485273; in the data active = inhibition above about 45%, passing the limit was not always enough; inconclusive = no clear call, values can overlap the other calls
Target sequence (P61088 whole entry, looked up): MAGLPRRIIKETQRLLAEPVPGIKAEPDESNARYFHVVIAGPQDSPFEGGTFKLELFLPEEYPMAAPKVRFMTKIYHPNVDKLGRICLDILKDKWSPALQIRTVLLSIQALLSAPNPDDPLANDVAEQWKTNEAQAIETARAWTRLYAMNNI
UPR CHOP act: activators of apoptotic arm of unfolded protein response (CHOP) | AID 449763 | 330,000 compounds, 0.34% hits | CHO-CHOP luciferase reporter, UPR activation, luminescence; percent of tunicamycin response over DMSO baseline | activation, % at 10 µM;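 active = at 10 µM dose, activation of 40% or more, normalized to positive control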
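Test system: CHO CHOP reporter cells. Input: 500 CHO-CHOP cells per well. Medium: F12 with 10% FBS. Technique: luciferase luminescence. Measure: percent activation relative to tunicamycin control. Dosing: 10 µM compound, 0.5% DMSO. Timing: 16-18 h cell attachment, then 6 h compound exposure, 37 °C.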
Apaf1 inhib: blocks human Apaf-1 apoptosome activity; O14727; reconstituted apoptosome caspase-3 activity, DEVD-Rh110 fluorescence; inhibition, % at 20 µM; 330,000 compounds, 0.71% hits; AID 489030; active = inhibition of at least 40% at 20 µM
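detection = Rh110 fluorescence intensity | test system = biochemical Apaf-1 apoptosome reconstitution | also added = cytochrome c and DEVD-Rh110 substrate | schedule = 30 min plus 50 min, RT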
Casp3 UBC13 ctr: inhibits human caspase-3 in UBC13 counter-screen; inhibition, % at 20 µM; shares compounds with UBC13 polyUb; AID 488856; 1,400 compounds, 4% hits; Recombinant caspase-3, Caspase-Glo 3/7 luminescence, 60 min;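 active = mean inhibition across replicates above about 26%, limit read from the data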
Target sequence (P42574 whole entry, looked up): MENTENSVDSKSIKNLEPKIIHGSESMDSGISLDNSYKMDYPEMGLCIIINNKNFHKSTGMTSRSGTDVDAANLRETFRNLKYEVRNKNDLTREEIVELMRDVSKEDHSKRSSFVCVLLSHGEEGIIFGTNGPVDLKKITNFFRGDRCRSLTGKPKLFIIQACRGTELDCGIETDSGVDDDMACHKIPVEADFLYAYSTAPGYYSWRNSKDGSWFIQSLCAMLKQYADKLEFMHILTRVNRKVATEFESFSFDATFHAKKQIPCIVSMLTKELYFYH
UBC13 conf: human UBC13 polyubiquitin inhibition, confirmed. 1,400 compounds, 68% hits. UBC13 polyubiquitination, TR-FRET, biochemical. shares compounds with UBC13 polyUb. inhibition, % at 10 µM. AID 488859; in the data active = inhibition above about 45%; inconclusive = no clear call, values can overlap the other calls
A number is an active result. This is a sample that favours compounds with a hit; in the whole collection about 4.1% have one here.

Results for O=C(NNC(=S)NC(=O)c1ccccc1[N+](=O)[O-])c1ccccc1Cl ?
Mdm2 MdmX PPI: inactive; XBP1 UPR activ: inactive; UBC13 polyUb: 48; UPR CHOP act: inactive; Apaf1 inhib: inactive; Casp3 UBC13 ctr: inactive; UBC13 conf: inactive

What do the screens show for `CNCc1cc(Br)c(OCC(=O)Nc2ccccc2OC)c(OC)c1`?
Mdm2 MdmX PPI: inactive; XBP1 UPR activ: inactive; UBC13 polyUb: 65; UPR CHOP act: inactive; Apaf1 inhib: inactive; Casp3 UBC13 ctr: inactive; UBC13 conf: 103

Results for COc1ccc(N(C(=O)c2snc(C(N)=O)c2N)C(C(=O)NC2CCCC2)c2cccs2)cc1OC (stereo unspecified) ?
Mdm2 MdmX PPI: inactive; XBP1 UPR activ: inactive; UBC13 polyUb: 64; UPR CHOP act: inactive; Apaf1 inhib: inactive; Casp3 UBC13 ctr: inactive; UBC13 conf: inactive

What do the screens show for `C#CCOCCOCCOCCNc1nc(N2CCN(C(=O)CCCCCCCCCCNC(=O)[C@H](CCCCN)n3cc(CCCC(=O)O)nn3)CC2)nc(N2CCN(C(=O)CCCCCCCCCCNC(=O)[C@H](CCCN=C(N)N)n3cc(C[C@@H](C)CC)nn3)CC2)n1`?
Mdm2 MdmX PPI: inactive; XBP1 UPR activ: inactive; UBC13 polyUb: 123; UPR CHOP act: inactive; Apaf1 inhib: 76; Casp3 UBC13 ctr: inactive; UBC13 conf: 126

How did COc1ccc(N2CCN(S(=O)(=O)c3c(C)nc4sccn4c3=O)CC2)cc1 do in these assays?
Mdm2 MdmX PPI: inactive; XBP1 UPR activ: inactive; UBC13 polyUb: inactive; UPR CHOP act: inactive; Apaf1 inhib: inactive

How did CCOC(=O)N1C2=NC(C(=O)OC)=C(C(=O)OC)[C@@H]3N(Cc4ccccc4)c4ccccc4[C@]23C[C@H]1C(=O)OC do in these assays?
Mdm2 MdmX PPI: inactive; XBP1 UPR activ: inactive; UBC13 polyUb: inactive; UPR CHOP act: inactive; Apaf1 inhib: inactive

Results for N#CC1=C(N)Oc2n[nH]c(-c3ccccc3)c2C1c1cccnc1 (stereo unspecified) ?
Mdm2 MdmX PPI: inactive; XBP1 UPR activ: inactive; UBC13 polyUb: inactive; UPR CHOP act: inactive; Apaf1 inhib: inactive

Results for CC1CCCC(NC(=O)CSc2ncnc3ccccc23)C1C (stereo unspecified) ?
Mdm2 MdmX PPI: inactive; XBP1 UPR activ: inactive; UBC13 polyUb: 46; UPR CHOP act: inactive; Apaf1 inhib: inactive; Casp3 UBC13 ctr: inactive; UBC13 conf: inactive

What do the screens show for `CN1CCc2c(sc(/N=C/c3c[nH]c4ccccc34)c2C(N)=O)C1`?
Mdm2 MdmX PPI: inactive; XBP1 UPR activ: inactive; UBC13 polyUb: 85; UPR CHOP act: inactive; Apaf1 inhib: inactive; Casp3 UBC13 ctr: inactive; UBC13 conf: inactive

What do the screens show for `CCOc1ccc2nc(NC(=O)Nc3ccccc3)sc2c1`?
Mdm2 MdmX PPI: inactive; XBP1 UPR activ: inactive; UBC13 polyUb: inactive; UPR CHOP act: inactive; Apaf1 inhib: inactive

Results for COc1ccccc1NC(=O)COc1ccc(C(=O)NCc2ccccc2)cc1OC ?
Mdm2 MdmX PPI: inactive; XBP1 UPR activ: inactive; UBC13 polyUb: 70; UPR CHOP act: inactive; Apaf1 inhib: inactive; Casp3 UBC13 ctr: inactive; UBC13 conf: 75

What do the screens show for `Cc1ccc(CS/C(Nc2ccccc2C)=C(\C#N)C(N)=O)c(C)c1`?
Mdm2 MdmX PPI: inactive; XBP1 UPR activ: inactive; UBC13 polyUb: inactive; UPR CHOP act: inactive; Apaf1 inhib: inactive

Results for Cc1ccc(NC(=O)C2CCN(c3ncnc4c3nc3n4CCCCC3)CC2)cc1Cl ?
Mdm2 MdmX PPI: inactive; XBP1 UPR activ: inactive; UBC13 polyUb: 72; UPR CHOP act: inactive; Apaf1 inhib: inactive; Casp3 UBC13 ctr: inactive; UBC13 conf: 94

How did COc1ccc(C[C@H]2CN3C(=NC[C@H]3Cc3ccccc3)N2CCNC(=O)CCC2CCCCC2)cc1 do in these assays?
Mdm2 MdmX PPI: inactive; XBP1 UPR activ: inactive; UBC13 polyUb: 66; UPR CHOP act: inactive; Apaf1 inhib: inactive; Casp3 UBC13 ctr: inactive; UBC13 conf: 62

How did COc1cc(C2Nc3cccc4cccc(c34)N2)ccc1O do in these assays?
Mdm2 MdmX PPI: inactive; XBP1 UPR activ: inactive; UBC13 polyUb: inactive; UPR CHOP act: inactive; Apaf1 inhib: inactive

Results for CN(CCNC(=O)C1CCN(c2ncnc3c2nc2n3CCCCC2)CC1)Cc1ccccc1 ?
Mdm2 MdmX PPI: inactive; XBP1 UPR activ: inactive; UBC13 polyUb: 91; UPR CHOP act: inactive; Apaf1 inhib: inactive; Casp3 UBC13 ctr: inactive; UBC13 conf: 106

What do the screens show for `Cc1cccc(/N=C/c2sc3ccccc3c2O)n1`?
Mdm2 MdmX PPI: inactive; XBP1 UPR activ: inactive; UBC13 polyUb: inactive; UPR CHOP act: inactive; Apaf1 inhib: inactive

Results for CCn1c(=O)n(CC(=O)N2CCN(c3ccccc3F)CC2)c(=O)c2ccccc21 ?
Mdm2 MdmX PPI: inactive; XBP1 UPR activ: inactive; UBC13 polyUb: inactive; UPR CHOP act: inactive; Apaf1 inhib: inactive

Results for CC(=NCc1ccco1)c1c(C)[nH]n(-c2nc3ccccc3s2)c1=O ?
Mdm2 MdmX PPI: inactive; XBP1 UPR activ: inactive; UBC13 polyUb: 53; UPR CHOP act: inactive; Apaf1 inhib: inactive; Casp3 UBC13 ctr: 78; UBC13 conf: inconclusive

How did COc1ccc(-n2c(SCC(=O)N/N=C/c3ccccc3OCC(=O)O)nc3ccccc3c2=O)cc1 do in these assays?
Mdm2 MdmX PPI: inactive; XBP1 UPR activ: inactive; UBC13 polyUb: inactive; UPR CHOP act: inactive; Apaf1 inhib: inactive

What do the screens show for `CC(Oc1cccc(Cl)c1)C(=O)Nc1ccncc1` (stereo unspecified)?
Mdm2 MdmX PPI: inactive; XBP1 UPR activ: inactive; UBC13 polyUb: inactive; UPR CHOP act: inactive; Apaf1 inhib: inactive

Results for CCc1ccc(N(C(=O)c2snc(C(N)=O)c2N)C(C(=O)NC2CCCC2)c2ccco2)cc1 (stereo unspecified) ?
Mdm2 MdmX PPI: inactive; XBP1 UPR activ: inactive; UBC13 polyUb: 63; UPR CHOP act: inactive; Apaf1 inhib: inactive; Casp3 UBC13 ctr: inactive; UBC13 conf: 67

How did C[C@@H]1CCCCCCCCC(=O)OCCN[C@H](C)CCCCCCCCC(=O)OCCN[C@H](C)CCCCCCCCC(=O)OCCN1 do in these assays?
Mdm2 MdmX PPI: inactive; XBP1 UPR activ: inactive; UBC13 polyUb: 63; UPR CHOP act: inactive; Apaf1 inhib: 68; Casp3 UBC13 ctr: inactive; UBC13 conf: 51

What do the screens show for `Cc1ccc(Sc2oc(/C=N/n3cnnc3)cc2Br)cc1`?
Mdm2 MdmX PPI: inactive; XBP1 UPR activ: inactive; UBC13 polyUb: inactive; UPR CHOP act: inactive; Apaf1 inhib: inactive

How did O=C(Nc1ccc(Nc2ccccc2)cc1)Nc1ccccc1Cl do in these assays?
Mdm2 MdmX PPI: inactive; XBP1 UPR activ: inactive; UBC13 polyUb: inactive; UPR CHOP act: inactive; Apaf1 inhib: inactive

How did COc1ccc2sc(N(CCCN(C)C)C(=O)c3ccc(S(=O)(=O)N4CCCC4)cc3)nc2c1 do in these assays?
Mdm2 MdmX PPI: inactive; XBP1 UPR activ: inactive; UBC13 polyUb: inactive; UPR CHOP act: inactive; Apaf1 inhib: inactive

How did C#CCOCCOCCOCCNc1nc(N2CCN(C(=O)C([C@@H](C)O)n3cc([C@@H](N)CCCCN)nn3)CC2)nc(N2CCN(C(=O)C([C@@H](C)O)n3cc([C@@H](N)CCCCN)nn3)CC2)n1 (stereo partly specified) do in these assays?
Mdm2 MdmX PPI: inactive; XBP1 UPR activ: inactive; UBC13 polyUb: 80; UPR CHOP act: inactive; Apaf1 inhib: inactive; Casp3 UBC13 ctr: inactive; UBC13 conf: 61

Results for Cc1cc(C)c2nc(-c3ccncc3)cc(C(=O)N3CCN(Cc4ccccc4Cl)CC3)c2c1 ?
Mdm2 MdmX PPI: inactive; XBP1 UPR activ: inactive; UBC13 polyUb: inactive; UPR CHOP act: inactive; Apaf1 inhib: inactive

High-throughput results deposited in PubChem BioAssay by Sanford-Burnham Center for Chemical Genomics.
